Blank lines part the entries; values can stand above or below the molecule they belong to. Calls of active or inactive are those of the source. The rule behind the calls is not given here.
Assays:
NCI-H226 [1] = experiment: Antiproliferative activity against human NCI-H226 cells incubated for 120 hrs by Celltiter-glo luminescent assay; assay type: functional, cell-based; conditions: NCI-H226, 120 h
Outline: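 5-day exposure of NF2-deficient NCI-H226 cells to compounds at a range of concentrations; IC50 taken as mean ± SEM of four independent replicates.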

[2] = biological target: T1, Protein cereblon-TEAD (Homo sapiens) (UniProt P28347+Q96SW2+Q15561+Q15562+Q99594); experiment: Protac activity at CRBN/TEAD in human NCI-H226 cells at 0.1 uM incubated for 24 hrs by Western blot analysis; assay type: cell-based
Outline: (§1)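 NCI-H226 cells exposed 24 h to 0.1, 1 or 10 μM compound. TEAD detected with pan-TEAD antibody by Western blot and quantified as percent degradation. Mean ± SEM of three independent replicates.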

Protein cereblon-TEAD = experiment: Protac activity at CRBN/TEAD in human NCI-H226 cells incubated for 24 hrs by Western blot analysis; assay type: cell-based
Outline: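 NCI-H226 cells exposed 24 h to compound across a broad concentration range. Pan-TEAD Western blot quantified; DC50 (half-maximal degradation concentration) derived. Mean ± SEM of three independent replicates.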

[3] = biological target: T1, Protein cereblon-TEAD (Homo sapiens); experiment: Protac activity at CRBN/TEAD in human NCI-H226 cells at 1 to 10 uM incubated for 24 hrs by Western blot analysis; assay type: cell-based; conditions: dose 1-10 µM; outline: as §1
[4] = biological target: Protein cereblon/Transcriptional enhancer factor TEF-4 (Homo sapiens, UniProt Q96SW2+Q15562); experiment: Protac activity at CRBN (unknown origin) /Flag-tagged TEAD2 (unknown origin) transfected in HEK293T cells pretreated with cycloheximide for 2 hrs followed by compound addition and measured after 24 hrs by Western blot analysis; assay type: cell-based
Outline: (§2)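 293T cells transfected separately with Flag-TEAD1, -2, -3 or -4. Pretreated 2 h with 200 μg/mL cycloheximide, then 24 h with compound at a series of concentrations. Isoform detected by anti-Flag Western blot and quantified. DC50 or maximal degradation derived. Mean ± SEM of three independent replicates.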

NCI-H226 [5] = experiment: Downregulation of CYR61 gene expression in human NCI-H226 cells incubated for 8 hrs by RT-qPCR analysis; assay type: functional, cell-based; conditions: dose 0.5-1 µM
Outline: (§3)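 NCI-H226 cells exposed to 0.5 or 1 μM compound for 8 h. Transcript levels measured by qPCR. Mean ± SEM of three independent replicates.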

[6] = biological target: Protein cereblon/Transcriptional enhancer factor TEF-3 (Homo sapiens) (UniProt Q96SW2+Q15561); experiment: Protac activity at CRBN (unknown origin) /Flag-tagged TEAD4 (unknown origin) transfected in HEK293T cells at 9.75 to 1000 nM pretreated with cycloheximide for 2 hrs followed by compound addition and measured after 24 hrs by Western blot analysis; assay type: cell-based; conditions: dose 9.75-1000 nM; outline: as §2
[7] = biological target: Protein cereblon/Programmed cell death protein 2 (Homo sapiens) (UniProt Q96SW2+Q16342); experiment: Protac activity at CRBN/PDCD2 in human NCI-H226 cells at 0.01 to 10 uM incubated for 24 hrs by Western blot analysis; assay type: cell-based; conditions: dose 0.01-10 µM
Outline: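 PDCD2 degradation in NCI-H226 cells after 24 h with compound at 0.01, 0.1, 1 and 10 μM, assessed by Western blot.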

[8] = biological target: T1, Protein cereblon-TEAD (Homo sapiens); experiment: Protac activity at CRBN/TEAD in human NCI-H226 cells at 1 uM incubated for 10 to 24 hrs by Western blot analysis; assay type: cell-based; conditions: time 10-24 hrs
Outline: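 Time course in NCI-H226 cells: 1 μM compound for 1 to 24 h, pan-TEAD Western blot quantified. Mean ± SEM of three independent replicates.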

NCI-H226 [9] = experiment: Downregulation of CTGF gene expression in human NCI-H226 cells incubated for 8 hrs by RT-qPCR analysis; assay type: functional, cell-based; conditions: dose 0.5-1 µM; outline: as §3
NCI-H226 [10] = experiment: Downregulation of IGFBP3 gene expression in human NCI-H226 cells incubated for 8 hrs by RT-qPCR analysis; assay type: functional, cell-based; conditions: dose 0.5-1 µM; outline: as §3
[11] = biological target: T1, Protein cereblon-TEAD (Homo sapiens); experiment: Protac activity at CRBN/TEAD in human NCI-H226 cells at 1 uM preincubated with thalidomide for 1 hr followed by compound addition and measured after 8 hrs by Western blot analysis; assay type: cell-based
Outline: (§4)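 Rescue design: NCI-H226 cells pretreated 1 h with BafA1, MG132, thalidomide or VT107, then cotreated 8 h with compound. Protein levels measured by Western blot.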

[12] = biological target: Protein cereblon/Transcriptional enhancer factor TEF-1 (Homo sapiens) (UniProt P28347+Q96SW2); experiment: Protac activity at CRBN (unknown origin) /Flag-tagged TEAD1 (unknown origin) transfected in HEK293T cells at 9.75 to 1000 nM pretreated with cycloheximide for 2 hrs followed by compound addition and measured after 24 hrs by Western blot analysis; assay type: cell-based; conditions: dose 9.75-1000 nM; outline: as §2
[13] = biological target: Protein cereblon/Transcriptional enhancer factor TEF-5 (Homo sapiens) (UniProt Q96SW2+Q99594); experiment: Protac activity at CRBN (unknown origin) /Flag-tagged TEAD3 (unknown origin) transfected in HEK293T cells at 9.75 to 1000 nM pretreated with cycloheximide for 2 hrs followed by compound addition and measured after 24 hrs by Western blot analysis; assay type: cell-based; conditions: dose 9.75-1000 nM; outline: as §2
NCI-H226 [14] = experiment: Upregulation of FBXO32 gene expression in human NCI-H226 cells incubated for 8 hrs by RT-qPCR analysis; assay type: functional, cell-based; conditions: dose 0.5-1 µM; outline: as §3
NCI-H2452 = experiment: Antiproliferative activity against human NCI-H2452 cells incubated for 120 hrs by Celltiter-glo luminescent assay; assay type: functional, cell-based; conditions: NCI-H2452, 120 h
Outline: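 NCI-H2452 cells (wild-type NF2) exposed to compound over a concentration range; IC50 estimated from the dose-response.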

NCI-H226 [15] = experiment: Downregulation of AMOTL2 gene expression in human NCI-H226 cells incubated for 8 hrs by RT-qPCR analysis; assay type: functional, cell-based; conditions: dose 0.5-1 µM; outline: as §3
[16] = biological target: T1, Protein cereblon-TEAD (Homo sapiens); experiment: Protac activity at CRBN/TEAD in human NCI-H226 cells at 1 uM preincubated with VT107 for 1 hr followed by compound addition and measured after 8 hrs by Western blot analysis; assay type: cell-based; outline: as §4
[17] = biological target: T1, Protein cereblon-TEAD (Homo sapiens); experiment: Protac activity at CRBN/TEAD in human NCI-H226 cells at 1 uM preincubated with MG132 for 1 hr followed by compound addition and measured after 8 hrs by Western blot analysis; assay type: cell-based; outline: as §4
[18] = biological target: T1, Protein cereblon-TEAD (Homo sapiens); experiment: Protac activity at CRBN/TEAD in human NCI-H226 cells at 1 uM preincubated with BafA1 for 1 hr followed by compound addition and measured after 8 hrs by Western blot analysis; assay type: cell-based; outline: as §4
NCI-H226 [19] = experiment: Downregulation of NPPB gene expression in human NCI-H226 cells incubated for 8 hrs by RT-qPCR analysis; assay type: functional, cell-based; conditions: dose 0.5-1 µM; outline: as §3

T1 sequence (Q15562 whole entry partner): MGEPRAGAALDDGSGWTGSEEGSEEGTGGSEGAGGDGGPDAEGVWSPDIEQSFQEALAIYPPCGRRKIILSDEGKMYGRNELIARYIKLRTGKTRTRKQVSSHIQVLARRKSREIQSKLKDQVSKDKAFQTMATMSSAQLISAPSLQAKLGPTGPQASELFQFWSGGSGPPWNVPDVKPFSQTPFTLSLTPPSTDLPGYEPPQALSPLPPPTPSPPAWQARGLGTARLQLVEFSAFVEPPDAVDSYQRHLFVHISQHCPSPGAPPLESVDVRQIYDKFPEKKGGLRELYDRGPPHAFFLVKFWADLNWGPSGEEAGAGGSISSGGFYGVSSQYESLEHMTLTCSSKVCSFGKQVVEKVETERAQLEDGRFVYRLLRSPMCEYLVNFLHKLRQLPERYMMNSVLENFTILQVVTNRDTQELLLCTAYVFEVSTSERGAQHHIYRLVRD
T1 sequence (Q96SW2 whole entry partner): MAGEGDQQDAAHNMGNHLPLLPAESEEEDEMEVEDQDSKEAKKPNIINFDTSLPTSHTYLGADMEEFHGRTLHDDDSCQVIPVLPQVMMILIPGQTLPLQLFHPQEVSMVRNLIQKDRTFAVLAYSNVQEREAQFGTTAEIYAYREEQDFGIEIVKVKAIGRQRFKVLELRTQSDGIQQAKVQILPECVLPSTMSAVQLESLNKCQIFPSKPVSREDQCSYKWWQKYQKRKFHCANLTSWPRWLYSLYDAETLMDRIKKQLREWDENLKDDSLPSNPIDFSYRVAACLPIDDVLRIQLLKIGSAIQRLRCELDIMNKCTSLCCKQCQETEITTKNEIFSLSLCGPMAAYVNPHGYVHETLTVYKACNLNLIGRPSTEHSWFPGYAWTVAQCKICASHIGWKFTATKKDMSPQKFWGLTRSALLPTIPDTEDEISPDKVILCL
T1 sequence (Q99594 2-435 partner limits assumed): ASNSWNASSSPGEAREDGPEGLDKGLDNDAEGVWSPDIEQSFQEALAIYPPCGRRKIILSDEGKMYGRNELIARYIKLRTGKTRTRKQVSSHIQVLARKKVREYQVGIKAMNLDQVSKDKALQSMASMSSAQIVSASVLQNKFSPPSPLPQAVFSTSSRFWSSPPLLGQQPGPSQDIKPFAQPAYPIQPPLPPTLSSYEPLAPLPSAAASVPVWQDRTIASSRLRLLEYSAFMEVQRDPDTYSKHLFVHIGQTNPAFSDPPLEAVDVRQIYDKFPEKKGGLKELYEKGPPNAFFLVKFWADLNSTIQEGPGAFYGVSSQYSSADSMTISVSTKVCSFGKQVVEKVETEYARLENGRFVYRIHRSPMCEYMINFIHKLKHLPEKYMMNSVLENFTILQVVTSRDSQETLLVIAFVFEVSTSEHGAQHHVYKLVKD
T1 sequence (P28347 whole entry): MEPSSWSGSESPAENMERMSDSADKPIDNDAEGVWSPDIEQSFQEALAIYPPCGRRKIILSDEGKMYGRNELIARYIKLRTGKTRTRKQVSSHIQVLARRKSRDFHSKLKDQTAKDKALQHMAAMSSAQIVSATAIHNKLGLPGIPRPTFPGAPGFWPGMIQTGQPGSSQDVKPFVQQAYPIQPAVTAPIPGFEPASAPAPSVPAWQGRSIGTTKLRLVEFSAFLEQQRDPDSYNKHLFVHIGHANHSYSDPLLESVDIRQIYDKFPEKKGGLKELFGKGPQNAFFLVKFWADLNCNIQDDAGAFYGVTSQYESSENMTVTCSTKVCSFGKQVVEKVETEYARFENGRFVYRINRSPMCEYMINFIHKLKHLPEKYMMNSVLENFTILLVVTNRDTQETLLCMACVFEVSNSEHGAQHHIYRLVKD
T1 sequence (Q15561 whole entry partner): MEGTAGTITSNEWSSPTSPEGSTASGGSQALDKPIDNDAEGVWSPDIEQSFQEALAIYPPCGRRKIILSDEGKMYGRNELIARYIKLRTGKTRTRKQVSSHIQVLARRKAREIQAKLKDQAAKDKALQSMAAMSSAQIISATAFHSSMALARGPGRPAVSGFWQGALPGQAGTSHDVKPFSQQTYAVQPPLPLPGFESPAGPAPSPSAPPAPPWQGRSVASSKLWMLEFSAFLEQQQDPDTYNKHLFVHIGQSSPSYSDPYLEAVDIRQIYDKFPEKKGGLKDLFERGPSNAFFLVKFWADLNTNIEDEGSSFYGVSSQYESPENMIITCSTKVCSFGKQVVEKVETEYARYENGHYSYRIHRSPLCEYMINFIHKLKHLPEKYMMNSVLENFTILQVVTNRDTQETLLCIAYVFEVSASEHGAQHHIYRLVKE
Protein cereblon/Programmed cell death protein 2 (Homo sapiens), sequence (Q16342 whole entry, looked up): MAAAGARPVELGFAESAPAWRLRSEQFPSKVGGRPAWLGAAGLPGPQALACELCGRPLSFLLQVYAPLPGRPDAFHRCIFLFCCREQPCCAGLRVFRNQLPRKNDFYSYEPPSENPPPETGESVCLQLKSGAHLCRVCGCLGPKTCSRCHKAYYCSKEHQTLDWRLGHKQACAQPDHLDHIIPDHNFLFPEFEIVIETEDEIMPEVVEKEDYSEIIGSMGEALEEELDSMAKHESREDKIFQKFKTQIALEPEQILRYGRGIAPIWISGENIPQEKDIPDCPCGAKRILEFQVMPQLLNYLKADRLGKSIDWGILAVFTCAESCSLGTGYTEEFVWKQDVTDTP
Protein cereblon/Programmed cell death protein 2 (Homo sapiens), sequence (Q96SW2 whole entry, looked up): as the sequence (Q96SW2 whole entry partner) above
Protein cereblon/Transcriptional enhancer factor TEF-3 (Homo sapiens), sequence (Q15561 whole entry, looked up): as the sequence (Q15561 whole entry partner) above
Protein cereblon/Transcriptional enhancer factor TEF-3 (Homo sapiens), sequence (Q96SW2 whole entry, looked up): as the sequence (Q96SW2 whole entry partner) above
Protein cereblon/Transcriptional enhancer factor TEF-1 (Homo sapiens), sequence (P28347 whole entry, looked up): as the sequence (P28347 whole entry) above
Protein cereblon/Transcriptional enhancer factor TEF-1 (Homo sapiens), sequence (Q96SW2 whole entry, looked up): as the sequence (Q96SW2 whole entry partner) above
Protein cereblon/Transcriptional enhancer factor TEF-5 (Homo sapiens), sequence (Q96SW2 whole entry, looked up): as the sequence (Q96SW2 whole entry partner) above
Protein cereblon/Transcriptional enhancer factor TEF-5 (Homo sapiens), sequence (Q99594 whole entry, looked up): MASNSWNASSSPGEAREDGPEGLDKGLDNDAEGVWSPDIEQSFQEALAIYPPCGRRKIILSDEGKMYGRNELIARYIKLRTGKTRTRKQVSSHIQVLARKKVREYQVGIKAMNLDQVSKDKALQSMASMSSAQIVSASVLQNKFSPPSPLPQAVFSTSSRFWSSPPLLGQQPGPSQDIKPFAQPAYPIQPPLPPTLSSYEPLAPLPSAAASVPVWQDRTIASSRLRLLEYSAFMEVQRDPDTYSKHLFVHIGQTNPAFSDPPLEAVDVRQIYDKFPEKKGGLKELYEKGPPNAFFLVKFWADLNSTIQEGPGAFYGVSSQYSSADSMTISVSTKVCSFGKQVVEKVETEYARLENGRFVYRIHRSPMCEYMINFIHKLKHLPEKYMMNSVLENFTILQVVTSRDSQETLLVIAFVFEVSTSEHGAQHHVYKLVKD
Protein cereblon/Transcriptional enhancer factor TEF-4, sequence (Q96SW2 whole entry, canonical isoform): as the sequence (Q96SW2 whole entry partner) above
Protein cereblon/Transcriptional enhancer factor TEF-4, sequence (Q15562 whole entry, canonical isoform): as the sequence (Q15562 whole entry partner) above

IC50 (NCI-H226 [1]): 340 nM
SMILES: C[C@H](NC(=O)c1ccc2c(-c3ccc(C(F)(F)F)cc3)cccc2c1)c1cccc(NCCOCCNc2cccc3c2C(=O)N(C2CCC(=O)NC2=O)C3=O)n1 (some centres undefined)

IC50 (NCI-H226 [1]): 810 nM
SMILES: C[C@H](NC(=O)c1ccc2c(-c3ccc(C(F)(F)F)cc3)cccc2c1)c1cccc(NCCCCCNc2cccc3c2C(=O)N(C2CCC(=O)NC2=O)C3=O)n1 (some centres undefined)

IC50 (NCI-H226 [1]): 350 nM
SMILES: C[C@H](NC(=O)c1ccc2c(-c3ccc(C(F)(F)F)cc3)cccc2c1)c1cccc(NCCOCCNc2ccc3c(c2)C(=O)N(C2CCC(=O)NC2=O)C3=O)n1 (some centres undefined)

IC50 (NCI-H226 [1]): 940 nM
SMILES: C[C@H](NC(=O)c1ccc2c(-c3ccc(C(F)(F)F)cc3)cccc2c1)c1cccc(NCCCNc2cccc3c2C(=O)N(C2CCC(=O)NC2=O)C3=O)n1 (some centres undefined)

Activity [2]: 45.1%
IC50 (NCI-H226 [1]): 260 nM
DC50 (Protein cereblon-TEAD): 39.7 nM
Activity [3]: Active
SMILES: C[C@H](NC(=O)c1ccc2c(-c3ccc(C(F)(F)F)cc3)cccc2c1)c1cccc(NCCOCCOCCOCCNc2cccc3c2C(=O)N(C2CCC(=O)NC2=O)C3=O)n1 (some centres undefined)

IC50 (NCI-H226 [1]): 2650 nM
SMILES: C[C@H](NC(=O)c1ccc2c(-c3ccc(C(F)(F)F)cc3)cccc2c1)c1cccc(NCCCCCCCNc2cccc3c2C(=O)N(C2CCC(=O)NC2=O)C3=O)n1 (some centres undefined)

IC50 (NCI-H226 [1]): 1510 nM
SMILES: C[C@H](NC(=O)c1ccc2c(-c3ccc(C(F)(F)F)cc3)cccc2c1)c1cccc(NCCNc2cccc3c2C(=O)N(C2CCC(=O)NC2=O)C3=O)n1 (some centres undefined)

IC50 (NCI-H226 [1]): 30 nM
SMILES: C[C@H](NC(=O)c1ccc2c(-c3ccc(C(F)(F)F)cc3)cccc2c1)c1cccc(N)n1

DC50 [4]: 54.1 nM
Activity [2]: 42.4%
IC50 (NCI-H226 [1]): 210 nM
Activity [6]: inactive
Activity [8]: Active
Activity [11]: inactive
DC50 (Protein cereblon-TEAD): 32.7 nM
Activity [3]: Active
Emax [12]: 40%
Activity [13]: inactive
IC50 (NCI-H2452): > 10000 nM
Activity [16]: inactive
Activity [17]: inactive
Activity [18]: Active
SMILES: C[C@H](NC(=O)c1ccc2c(-c3ccc(C(F)(F)F)cc3)cccc2c1)c1cccc(NCCOCCOCCNc2ccc3c(c2)C(=O)N(C2CCC(=O)NC2=O)C3=O)n1 (some centres undefined)
Activity (NCI-H226 [5]): Active
Activity [7]: inactive
Activity (NCI-H226 [9]): Active
Activity (NCI-H226 [10]): Active
Activity (NCI-H226 [14]): Active
Activity (NCI-H226 [15]): Active
Activity (NCI-H226 [19]): Active

IC50 (NCI-H226 [1]): 1150 nM
SMILES: C[C@H](NC(=O)c1ccc2c(-c3ccc(C(F)(F)F)cc3)cccc2c1)c1cccc(NCCCCCCNc2cccc3c2C(=O)N(C2CCC(=O)NC2=O)C3=O)n1 (some centres undefined)

IC50 (NCI-H226 [1]): 5110 nM
SMILES: C[C@H](NC(=O)c1ccc2c(-c3ccc(C(F)(F)F)cc3)cccc2c1)c1cccc(NCCCCCCCCNc2cccc3c2C(=O)N(C2CCC(=O)NC2=O)C3=O)n1 (some centres undefined)

IC50 (NCI-H226 [1]): 1180 nM
SMILES: C[C@H](NC(=O)c1ccc2c(-c3ccc(C(F)(F)F)cc3)cccc2c1)c1cccc(NCCCCNc2cccc3c2C(=O)N(C2CCC(=O)NC2=O)C3=O)n1 (some centres undefined)

IC50 (NCI-H226 [1]): 290 nM
Activity [3]: Active
SMILES: C[C@H](NC(=O)c1ccc2c(-c3ccc(C(F)(F)F)cc3)cccc2c1)c1cccc(NCCOCCOCCNc2cccc3c2C(=O)N(C2CCC(=O)NC2=O)C3=O)n1 (some centres undefined)

IC50 (NCI-H226 [1]): 230 nM
Activity [3]: Active
SMILES: C[C@H](NC(=O)c1ccc2c(-c3ccc(C(F)(F)F)cc3)cccc2c1)c1cccc(NCCOCCOCCOCCNc2ccc3c(c2)C(=O)N(C2CCC(=O)NC2=O)C3=O)n1 (some centres undefined)
